UBC13 inh – UBC13 polyubiquitin chain formation inhibitors, primary screen, biochemical, TR-FRET, uHTS; 330,000 compounds, 0.47% hits; inhibition, % at 20 µM; Ubiquitin-conjugating enzyme E2 N (Homo sapiens), P61088; in the data active = inhibition above about 45%, passing the limit was not always enough
UPR CHOP act – activators of apoptotic CHOP UPR arm, primary screen, cell-based, CHO-CHOP luciferase reporter, luminescence, uHTS | UPR activation; percent of tunicamycin response over DMSO baseline | activation, % at 10 µM | 330,000 compounds, 0.34% hits | AID 449763, 2010;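 active = at 10 µM dose, activation of 40% or more, normalized to positive control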;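 note: 100% = tunicamycin at 10 µg/mL and 0% = DMSO alone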
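System: CHO CHOP reporter cells. Amount: 500 cells per well. Buffer or medium: F12 medium, 10% FBS. Compound dosing: one dose, 10 µM in 0.5% DMSO. Incubation: 6 h compound exposure at 37 °C after overnight seeding. Technique: Steady-Glo luciferase luminescence. Benchmarks: tunicamycin and DMSO controls.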
UPR XBP1 act – activators of adaptive XBP1 UPR arm, primary screen, cell-based, CHO-XBP1 luciferase reporter, luminescence, uHTS. IRE1-XBP1 UPR activation; percent of tunicamycin response, DMSO as zero. activation, % at 20 µM. 330,000 compounds, 0.33% hits;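 active = versus positive control, 20 µM dose yields 30% or more activation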;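 note: 100% = tunicamycin at 10 µg/mL and 0% = DMSO only wells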
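Test system: CHO-XBP1 luciferase reporter cells | Buffer or medium: Serum-containing F12 medium, 10% FBS | Schedule: 6 h compound exposure at 37 °C, 5% CO2 | Detection: Steady-Glo luciferase glow luminescence, 10 min after reagent addition | Read-out basis: Activation, % of tunicamycin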
Mdm2 MdmX PPI – inhibitors of human Mdm2-MdmX association, primary screen, cell-based, luminescence, split luciferase, SaOS-2, uHTS. AID 485346, 2010. inhibition, % at 8 µM. SaOS-2 split-luciferase Mdm2/MdmX complementation. 330,000 compounds, 3% hits;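 active = inhibition of at least 50% at 8 µM in the primary screen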
Target sequence (O15151 whole entry, looked up): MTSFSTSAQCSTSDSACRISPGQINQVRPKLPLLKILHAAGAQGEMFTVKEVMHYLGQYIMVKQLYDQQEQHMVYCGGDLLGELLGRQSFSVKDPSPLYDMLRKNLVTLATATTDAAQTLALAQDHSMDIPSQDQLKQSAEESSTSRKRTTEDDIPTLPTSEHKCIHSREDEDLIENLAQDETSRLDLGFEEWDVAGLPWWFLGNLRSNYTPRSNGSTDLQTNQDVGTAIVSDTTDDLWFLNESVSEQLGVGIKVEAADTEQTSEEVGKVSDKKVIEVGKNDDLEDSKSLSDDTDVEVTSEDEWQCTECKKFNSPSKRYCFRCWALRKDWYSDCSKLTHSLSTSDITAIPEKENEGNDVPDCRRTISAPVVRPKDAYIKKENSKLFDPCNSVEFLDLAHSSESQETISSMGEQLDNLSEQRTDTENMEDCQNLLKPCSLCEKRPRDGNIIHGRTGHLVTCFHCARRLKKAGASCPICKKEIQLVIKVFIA
Target sequence (Q00987 whole entry, looked up): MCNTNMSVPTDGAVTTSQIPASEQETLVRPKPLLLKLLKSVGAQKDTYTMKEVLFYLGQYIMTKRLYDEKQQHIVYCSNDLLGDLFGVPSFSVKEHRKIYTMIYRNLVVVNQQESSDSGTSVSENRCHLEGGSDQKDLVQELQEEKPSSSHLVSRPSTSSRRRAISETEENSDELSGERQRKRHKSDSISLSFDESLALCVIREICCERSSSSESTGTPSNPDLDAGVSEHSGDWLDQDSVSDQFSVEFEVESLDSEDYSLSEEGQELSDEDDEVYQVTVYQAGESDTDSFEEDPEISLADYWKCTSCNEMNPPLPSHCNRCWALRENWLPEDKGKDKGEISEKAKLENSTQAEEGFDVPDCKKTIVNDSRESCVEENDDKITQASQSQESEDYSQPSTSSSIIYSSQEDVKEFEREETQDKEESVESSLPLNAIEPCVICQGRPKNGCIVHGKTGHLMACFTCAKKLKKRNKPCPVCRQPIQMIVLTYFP
Apaf-1 inh – inhibitors of human Apaf-1 apoptosome, primary screen, biochemical, DEVD-Rh110 fluorescence, uHTS | inhibition, % at 20 µM | 330,000 compounds, 0.71% hits | reconstituted apoptosome caspase-3 activity | AID 489030, 2010; active = inhibition of at least 40% at 20 µM;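 note: plate controls were DMSO wells for no effect and DEVD-CHO caspase inhibitor wells for full effect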
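Material: biochemical Apaf-1 apoptosome reconstitution. Medium: Hepes buffer, pH 7.5. Also added: cytochrome c activation, bis-DEVD rhodamine 110 substrate. Timing: 30 min compound preincubation, 50 min activation, room temperature. Measured by: rhodamine 110 fluorescence at Ex 480/Em 540 nm.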
Mdm2-MdmX conf – Mdm2-MdmX complex disruptors, retested hits, confirmation, luminescence, single concentration. shares compounds with Mdm2 MdmX PPI. 10,000 compounds, 55% hits. Mdm2-MdmX binding, luminescent assay. AID 489028, 2010. inhibition, % at 8 µM; in the data active = inhibition above about 40%
FLuc counter – full-length luciferase signal inhibition, confirmation, counter-screen for Mdm2/MdmX interaction inhibitor project, cell-based, single concentration, SaOS-2 | shares compounds with Mdm2 MdmX PPI | 6,200 compounds, 77% hits | AID 504607, 2011 | SaOS-2 full-length luciferase counterscreen, luminescence | inhibition, % at 8 µM;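 active = mean inhibition at 8 µM reaching about 37%, which flags the compound as non-specific, limit read from the data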;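 note: p53-null SaOS-2 cells with luciferase driven by a doxycycline-inducible promoter; compound on cells about two nights before reading with doxycycline added after day one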
Apaf-1 inh conf2 – Apaf-1 inhibitors, single-dose retest, confirmation, biochemical, fluorescence, DEVD-Rh110, 20 µM | shares compounds with Apaf-1 inh | inhibition, % at 20 µM | 1,800 compounds, 25% hits | reconstituted apoptosome, caspase-3 DEVD-Rh110 fluorescence;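 active = mean inhibition of at least 40% at 20 µM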;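 note: plate controls were DMSO wells for no effect and DEVD-CHO caspase inhibitor control wells for full effect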
Rh110 quench – Rh110 fluorescence interference by putative Apaf-1 inhibitors, confirmation, artefact control for Apaf-1 inhibitor project, biochemical, 20 µM | shares compounds with Apaf-1 inh | quenched caspase reaction | activation (fluorescence interference), % at 20 µM | 1,800 tested, under 10 active | AID 504615, 2011;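 active = signal rise of 40% or more at 20 µM, treated as a fluorescence artifact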
Fluor interf inh – fluorescence interference of Apaf-1 inhibitor hits, dose response, artefact control for Apaf-1 inhibitor project | shares compounds with Apaf-1 inh | fluorescence interference counterscreen, Apaf-1 assay format | IC50, µM | 460 tested, under 10 active | AID 588538, 2011; call rule not given here
* = called active by the depositor; x = not tested or not shown. In the library only some 4.1% were active in any assay of this set; here they are far more common.

SMILES	UBC13 inh	UPR CHOP act	UPR XBP1 act	Mdm2 MdmX PPI	Apaf-1 inh	Mdm2-MdmX conf	Apaf-1 inh conf2	Rh110 quench	others
CCN(CC)CC(C)CNC(=O)CN1C(=O)CSc2ccc(S(=O)(=O)N3CCOCC3)cc21 (stereo unspecified)	-5	0	3	1	3	x	x	x
NC(=O)CC(NC(=O)Cc1ccc(Br)cc1)c1ccc(N2CCCCCCC2)c([N+](=O)[O-])c1 (stereo unspecified)	-9	1	4	0	21	x	x	x
CCC1(N(C(C)=O)c2ccc(OC)cc2)C(=O)c2ccccc2C1=O	-14	-2	0	-5	-5	x	x	x
CN1C(C(=O)NCc2cccc(C(F)(F)F)c2)CC2Cn3c(nc4cc(Cl)c(Cl)cc43)C21 (stereo unspecified)	11	1	-2	4	9	x	x	x
N/C(CSc1ccc(Cl)cc1)=N\NC(=O)c1ccncc1	4	-2	1	23	1	x	x	x
Cc1ccc(C(=O)CN2C(=O)NC3(CCc4ccccc43)C2=O)s1 (stereo unspecified)	-5	3	2	-21	10	x	x	x
CCN1CCC(O)(C#Cc2ccccc2)CC1	4	-1	-4	9	1	x	x	x
CCOc1ccc2nc(Cl)c(/C=C/C(=O)c3ccco3)cc2c1	0	1	-1	53*	10	7	x	x
COc1cc(Br)cc(/C=C/c2ccc3cccc(O)c3n2)c1O	-38	1	12	81*	26	68*	x	x	FLuc counter=51*
CCc1ccc(NC2=NC(C(=O)NC3CCCCC3)CC(=O)N2)cc1 (stereo unspecified)	-2	2	2	-10	6	x	x	x
CCCCCCc1cc2cc(C(=O)NCc3ccccc3)c(=N)oc2cc1O	0	9	11	14	6	x	x	x
COc1ccc(-c2cc(-c3ccc(F)cc3)nc(N3CCN(C)CC3)n2)cc1	22	14	14	79*	65*	14	6	9
CCNc1c([N+](=O)[O-])c(=O)oc2ccccc12	0	-1	-3	11	-1	x	x	x
COc1ccccc1N=Nc1ccc(O)c2ncccc12	-32	33	3	68*	90*	38	31	14	FLuc counter=92*
CCCOc1ccccc1N1C(=O)CC(N(O)c2ccccc2)C1=O (stereo unspecified)	1	3	4	3	8	x	x	x
O=C(Nc1nnc(-c2ccc(Br)cc2)o1)c1ccco1	-7	3	-1	12	-2	x	x	x
C=CCC[C@H](Cc1ccc(F)cc1)C(=O)OC[C@H](Cc1c[nH]c2ccccc12)NC(=O)[C@H](CC=C)CC(=O)NCCO	38	7	6	33	19	x	x	x
O=c1[nH]cnc2c1ncn2[C@@H]1O[C@H](CO)[C@@H](O)[C@H]1O	-18	0	-8	8	5	x	x	x
CCCN1CCN(C(=O)C2CCN(S(=O)(=O)c3c(C)noc3/C=C/c3ccc(C)cc3)CC2)CC1	20	2	7	58*	61*	15	27	1
Cc1cc([N+](=O)[O-])ccc1N(C)C	-6	0	4	-15	3	x	x	x
CN(C)c1ccc(C2C=C(c3ccc(Cl)cc3OC(F)F)Nc3ncnn32)cc1 (stereo unspecified)	8	-1	2	66*	14	54*	x	x	FLuc counter=49*
CN(C)CCCN1c2ccccc2Sc2ccc(Cl)cc21	18	0	-2	68*	42*	13	16	8
CCN1CCN(c2ccc(S(=O)(=O)N3CCCCC3)cc2NC(=O)/C=C/c2ccc(OC(F)F)cc2)CC1	15	2	5	82*	52*	52*	9	4	FLuc counter=69*
CCC(=O)Nc1ccc(-c2ccc(NC(=O)CC)c(OC)c2)cc1OC	-1	-1	-3	7	-14	x	x	x
C[C@@]12CCC=C[C@H]1[C@H](c1ccc3ccccc3c1Br)N(Cc1ccccc1)C2=O	2	4	-4	50*	49*	9	50*	4	Fluor interf inh=>100
SMILES	UBC13 inh	UPR CHOP act	UPR XBP1 act	Mdm2 MdmX PPI	Apaf-1 inh	Mdm2-MdmX conf	Apaf-1 inh conf2	Rh110 quench	others
CCc1ccc(NC(=O)[C@H](Cc2c[nH]c3ccccc23)NC(=O)[C@@H]2Cc3ccccc3CN2)cc1	12	6	0	93*	41*	83*	18	1	FLuc counter=24
CCCOc1ccc(/C=N/Nc2cccc([N+](=O)[O-])c2)c(O)c1	-14	5	4	77*	7	-13	x	x
COc1ccc(-n2nnnc2S(=O)(=O)Cc2ccc(C(=O)O)cc2)cc1	-4	-2	-5	40	-1	x	x	x
CCN1C(=O)[C@H]2[C@@H](c3ccc(-c4cccc(Cl)c4)cc3)N3CCCC[C@@]3(C(=O)OC)[C@H]2C1=O	9	0	-3	30	23	x	x	x
Cc1cc(/C=N/n2cnnc2)c(C)n1-c1ccc(OCc2ccc(Cl)cc2Cl)cc1	5	-3	-6	74*	46*	31	28	6
CCCC1=Nc2cc(C(=O)NCCCOCC)ccc2Sc2ccccc21	-1	-3	11	60*	45*	72*	3	-1	FLuc counter=124*
CCN1C(=NCCc2ccc(Br)cc2)N[C@@H](c2ccccc2)[C@H](C(=O)OC)[C@H]1C	31	1	-4	52*	45*	14	12	2
COc1ccccc1NC(=O)NCCCCc1ccccc1	-5	0	-6	2	17	x	x	x

Bioassay records from PubChem BioAssay.
